Active and inactive are the calls of the source. The calls are words filed in the database; no cut-off is given here.
What was measured:
H9c2 [1] = assay: Cytotoxicity in rat H9c2 cells assessed as intracellular ROS accumulation at 5 uM incubated for 24 hrs in presence of hydroxocobalamin by DCFDA-AM probe-based fluorimetrical analysis relative to control; assay type: cell-based; settings: h9c2, 24 h
Method in brief: (§1)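 H9c2 cells held 24 h with 5 μM drug plus 100 μM hydroxocobalamin, then loaded with 5 μM DCFDA-AM for 30 min at 37 °C. Fluorescence read at 492/517 nm, expressed as nmol ROS/mg protein. Duplicate, n = 3.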

[2] = Drug uptake in human U2OS/DX30 cells at 5 uM incubated for 24 hrs by fluorimetrical analysis; assay type: ADME, cell-based
Method in brief: (§2)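 Intracellular drug measured after 24 h exposure to 5 μM. Cell lysates read fluorimetrically at ex 475/em 553 nm with cell-free blank subtracted. Converted by calibration curve to nmol drug/mg cell protein. Duplicate, n = 3, mean ± SD.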

[3] = Drug uptake in human U2OS/DX100 cells at 5 uM incubated for 24 hrs by fluorimetrical analysis; assay type: ADME, cell-based; method in brief: as §2
H9c2 [4] = assay: Drug uptake in rat H9c2 cells at 5 uM incubated for 24 hrs by fluorimetrical analysis; assay type: ADME, cell-based; settings: h9c2, 24 h; method in brief: as §2
U2OS [5] = assay: Induction of intracellular ROS accumulation in human U2OS/DX30 cells at 5 uM incubated for 24 hrs by DCFDA-AM probe-based fluorimetrical analysis relative to control; assay type: functional, cell-based
Method in brief: (§3)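 After 24 h at 5 μM, 1×10^6 cells in 0.5 mL PBS were loaded with 5 μM DCFDA-AM for 30 min at 37 °C, spun and resuspended. Fluorescence read at ex 492/em 517 nm, expressed as nmol ROS/mg cell protein. Duplicate, n = 3, mean ± SD.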

U2OS [6] = assay: Cytotoxicity in human U2OS/DX580 cells at 5 uM incubated for 24 hrs by LDH release-based spectrofluorimetrical analysis; assay type: functional, cell-based
Method in brief: (§4)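 Cells exposed 24 h to 5 μM drug in DMEM with 10% FBS at 37 °C, 5% CO2. Medium spun 12,000 × g 5 min. Cells sonicated in 82.3 mM triethanolamine phosphate-HCl pH 7.6. LDH in medium and lysate followed 6 min at 340 nm. Extracellular LDH reported as % of total dish activity, duplicate, n = 3, mean ± SD.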

[7] = Drug uptake in human U2OS/DX580 cells at 5 uM incubated for 24 hrs by fluorimetrical analysis; assay type: ADME, cell-based; method in brief: as §2
[8] = molecular target: DNA topoisomerase 2-alpha (Homo sapiens) (UniProt P11388); assay: Inhibition of human topoisomerase 2-mediated DNA cleavage at 5 uM using supercoiled pHOT1 plasmid as substrate by agarose gel electrophoresis
DNA topoisomerase 2-alpha (Homo sapiens), sequence (P11388 whole entry): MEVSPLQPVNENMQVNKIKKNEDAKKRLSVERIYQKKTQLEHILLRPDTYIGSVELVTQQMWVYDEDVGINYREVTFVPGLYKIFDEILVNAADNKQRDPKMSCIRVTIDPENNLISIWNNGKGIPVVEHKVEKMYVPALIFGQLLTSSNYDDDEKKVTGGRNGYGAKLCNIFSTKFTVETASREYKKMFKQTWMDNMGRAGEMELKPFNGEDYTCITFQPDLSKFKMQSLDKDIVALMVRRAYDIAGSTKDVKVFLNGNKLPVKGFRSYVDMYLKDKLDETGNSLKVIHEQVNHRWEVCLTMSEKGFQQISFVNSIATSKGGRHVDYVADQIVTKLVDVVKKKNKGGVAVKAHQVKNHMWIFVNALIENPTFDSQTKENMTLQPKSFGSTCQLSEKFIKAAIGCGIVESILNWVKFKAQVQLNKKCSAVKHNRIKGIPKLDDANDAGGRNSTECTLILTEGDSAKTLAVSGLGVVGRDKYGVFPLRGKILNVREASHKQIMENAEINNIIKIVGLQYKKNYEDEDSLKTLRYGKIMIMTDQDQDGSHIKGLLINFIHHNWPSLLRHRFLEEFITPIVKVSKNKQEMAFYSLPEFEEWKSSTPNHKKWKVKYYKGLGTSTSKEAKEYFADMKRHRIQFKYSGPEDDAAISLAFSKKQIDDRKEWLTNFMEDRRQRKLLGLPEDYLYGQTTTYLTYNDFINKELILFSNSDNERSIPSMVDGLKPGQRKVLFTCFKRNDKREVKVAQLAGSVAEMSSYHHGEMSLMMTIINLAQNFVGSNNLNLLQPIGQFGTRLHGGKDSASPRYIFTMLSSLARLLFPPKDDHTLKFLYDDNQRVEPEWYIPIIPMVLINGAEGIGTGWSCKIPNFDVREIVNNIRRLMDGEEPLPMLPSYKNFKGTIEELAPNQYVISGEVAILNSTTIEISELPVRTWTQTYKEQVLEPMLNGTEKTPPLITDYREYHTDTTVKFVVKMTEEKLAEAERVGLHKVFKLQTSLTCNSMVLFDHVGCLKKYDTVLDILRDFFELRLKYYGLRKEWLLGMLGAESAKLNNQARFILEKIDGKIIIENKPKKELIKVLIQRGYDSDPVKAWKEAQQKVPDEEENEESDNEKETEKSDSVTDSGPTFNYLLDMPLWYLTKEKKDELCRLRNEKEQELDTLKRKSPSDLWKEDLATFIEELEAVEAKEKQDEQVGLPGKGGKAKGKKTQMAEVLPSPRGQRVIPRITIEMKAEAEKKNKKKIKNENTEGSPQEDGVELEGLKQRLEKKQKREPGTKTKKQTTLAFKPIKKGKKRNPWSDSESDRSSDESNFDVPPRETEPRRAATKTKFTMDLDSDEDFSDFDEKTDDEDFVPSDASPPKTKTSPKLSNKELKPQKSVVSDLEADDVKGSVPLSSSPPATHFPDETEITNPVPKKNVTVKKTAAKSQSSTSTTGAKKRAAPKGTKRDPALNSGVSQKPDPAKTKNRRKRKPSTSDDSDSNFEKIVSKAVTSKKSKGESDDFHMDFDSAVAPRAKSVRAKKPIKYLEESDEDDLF

U2OS [9] = assay: Induction of intracellular ROS accumulation in human U2OS cells at 5 uM incubated for 24 hrs by DCFDA-AM probe-based fluorimetrical analysis relative to control; assay type: functional, cell-based; method in brief: as §3
U2OS [10] = assay: Activity at PgP in human […] cells assessed as Vmax measured per mg of protein incubated for 20 mins by fluorimetrical analysis; assay type: cell-based
Method in brief: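 U-2OS/DX580 cells exposed 20 min to 0-50 μM drug, washed, intracellular doxorubicin read fluorimetrically; parallel dishes left a further 10 min at 37 °C before reading. Efflux rate (difference, nmol extruded/min/mg cell protein) plotted against initial concentration; Vmax and Km fitted. Means ± SD, n = 3.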

U2OS [11] = assay: Cytotoxicity in human U2OS/DX100 cells at 5 uM incubated for 24 hrs by LDH release-based spectrofluorimetrical analysis; assay type: functional, cell-based; method in brief: as §4
H9c2 [12] = assay: Cytotoxicity in rat H9c2 cells at 5 uM incubated for 24 hrs by LDH release-based spectrofluorimetrical analysis relative to control; assay type: cell-based; settings: h9c2, 24 h; method in brief: as §4
U2OS [13] = assay: Induction of intracellular ROS accumulation in human U2OS/DX580 cells at 5 uM incubated for 24 hrs by DCFDA-AM probe-based fluorimetrical analysis relative to control; assay type: functional, cell-based; method in brief: as §3
U2OS [14] = assay: Cytotoxicity in human U2OS/DX30 cells at 5 uM incubated for 24 hrs by LDH release-based spectrofluorimetrical analysis; assay type: functional, cell-based; method in brief: as §4
H9c2 [15] = assay: Cytotoxicity in rat H9c2 cells assessed as reduction in ROS level at 5 uM incubated for 24 hrs in presence of NAC by DCFDA-AM probe-based fluorimetrical analysis; assay type: cell-based; settings: h9c2, 24 h
H9c2 [16] = assay: Cytotoxicity in rat H9c2 cells […] at 5 uM incubated for 24 hrs in presence of dexrazoxane by LDH release-based spectrofluorimetrical analysis relative to control; assay type: cell-based; settings: h9c2, 24 h
U2OS [17] = assay: Induction of intracellular ROS accumulation in human U2OS/DX100 cells at 5 uM incubated for 24 hrs by DCFDA-AM probe-based fluorimetrical analysis relative to control; assay type: functional, cell-based; method in brief: as §3
H9c2 [18] = assay: Cytotoxicity in rat H9c2 cells assessed as intracellular ROS accumulation at 5 uM incubated for 24 hrs by DCFDA-AM probe-based fluorimetrical analysis relative to control; assay type: cell-based; settings: h9c2, 24 h; method in brief: as §3
H9c2 [19] = assay: Cytotoxicity in rat H9c2 cells at 5 uM incubated for 24 hrs in presence of NAC by LDH release-based spectrofluorimetrical analysis relative to control; assay type: cell-based; settings: h9c2, 24 h
H9c2 [20] = assay: Reduction of doxorubicin-mediated cytotoxicity in rat H9c2 cells at 5 uM incubated for 24 hrs by LDH release-based spectrofluorimetrical analysis relative to control; assay type: functional, cell-based
H9c2 [21] = assay: Cytotoxicity in rat H9c2 cells at 5 uM coincubated with doxorubicin for 24 hrs in presence of hydroxocobalamin by LDH release-based spectrofluorimetrical analysis relative to control; assay type: cell-based; settings: h9c2, 24 h
U2OS [22] = assay: Effect on doxorubicin accumulation in human U2OS/DX580 cells at 5 uM incubated for 24 hrs by fluorimetrical analysis; assay type: functional, cell-based
U2OS [23] = assay: Activity at PgP in human U2OS/[…] cells assessed as Vmax for doxorubicin measured per mg of protein incubated for 20 mins by fluorimetrical analysis (reference value: […] +/- […] nmol/min); assay type: cell-based
U2OS [24] = assay: Increase in doxorubicin accumulation in human U2OS/DX30 cells at 5 uM incubated for 24 hrs by fluorimetrical analysis; assay type: functional, cell-based
U2OS [25] = assay: Effect on doxorubicin-mediated cytotoxicity in human U2OS/DX580 cells at 5 uM incubated for 24 hrs LDH release-based spectrofluorimetrical analysis relative to control; assay type: functional, cell-based; method in brief: as §4
U2OS [26] = assay: Increase in doxorubicin accumulation in human U2OS/DX100 cells at 5 uM incubated for 24 hrs by fluorimetrical analysis; assay type: functional, cell-based
H9c2 [27] = assay: Cytotoxicity in rat H9c2 cells assessed as reduction in basal ROS level at 5 uM incubated for 24 hrs in presence of hydroxocobalamin by DCFDA-AM probe-based fluorimetrical analysis; assay type: cell-based; settings: h9c2, 24 h; method in brief: as §1
H9c2 [28] = assay: Cytotoxicity in rat H9c2 cells assessed as reduction in basal ROS level at 5 uM incubated for 24 hrs by DCFDA-AM probe-based fluorimetrical analysis; assay type: cell-based; settings: h9c2, 24 h; method in brief: as §3
U2OS [29] = assay: Reduction of doxorubicin-mediated ROS accumulation in human U2OS/DX30 cells at 5 uM incubated for 24 hrs by DCFDA-AM probe-based fluorimetrical analysis relative to control; assay type: functional, cell-based
U2OS [30] = assay: Reduction of doxorubicin-mediated ROS accumulation in human U2OS/DX100 cells at 5 uM incubated for 24 hrs by DCFDA-AM probe-based fluorimetrical analysis relative to control; assay type: functional, cell-based
H9c2 [31] = assay: Effect on doxorubicin accumulation in rat H9c2 cells at 5 uM incubated for 24 hrs by fluorimetrical analysis; assay type: functional, cell-based
U2OS [32] = assay: Reduction of doxorubicin-mediated cytotoxicity in human U2OS cells at 5 uM incubated for 24 hrs by DCFDA-AM probe-based fluorimetrical analysis relative to control; assay type: functional, cell-based
H9c2 [33] = assay: Cytotoxicity in rat H9c2 cells at 5 uM incubated for 24 hrs in presence of hydroxocobalamin by LDH release-based spectrofluorimetrical analysis relative to control; assay type: cell-based; settings: h9c2, 24 h
Method in brief: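 H9c2 cardiomyocytes given 5 μM drug for 24 h with 100 μM hydroxocobalamin as H2S scavenger. LDH measured at 340 nm over 6 min in medium and lysate. Extracellular activity taken as % of total, duplicate, n = 3.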

U2OS [34] = assay: Reduction of doxorubicin-mediated ROS accumulation in human U2OS/DX580 cells at 5 uM incubated for 24 hrs by DCFDA-AM probe-based fluorimetrical analysis relative to control; assay type: functional, cell-based
U2OS [35] = assay: Increase in doxorubicin-mediated cytotoxicity in human U2OS/DX30 cells at 5 uM incubated for 24 hrs by LDH release-based spectrofluorimetrical analysis relative to control; assay type: functional, cell-based; method in brief: as §4
U2OS [36] = assay: Increase in doxorubicin-mediated cytotoxicity in human U2OS/DX100 cells at 5 uM incubated for 24 hrs by LDH release-based spectrofluorimetrical analysis relative to control; assay type: functional, cell-based; method in brief: as §4

In the case of `COc1cccc2c1C(=O)c1c(O)c3c(c(O)c1C2=O)C[C@@](O)(C(=O)CO)C[C@@H]3O[C@H]1C[C@H](N)[C@H](O)[C@H](C)O1.Cl` [DOXORUBICIN HYDROCHLORIDE], the Activity (H9c2 [1]) is reported as “Toxic”, the Drug uptake [2] is reported as “Not Active” and the Drug uptake [3] is reported as “Not Active”. For the same compound, the Drug uptake (H9c2 [4]) was “Active”, the Activity (U2OS [5]) was “inactive” and the Activity (U2OS [6]) was “inactive”. For the same compound, the Drug uptake [7] was “Not Active”, the inhibition [8] was “inactive” and the Activity (U2OS [9]) was “Active”. For the same compound, the Vmax (U2OS [10]) was 24.1 nmol/min/mg, the Activity (U2OS [11]) was “inactive” and the Activity (H9c2 [12]) was “Toxic”. The Activity (U2OS [13]) was “inactive”, the Activity (U2OS [14]) was “inactive” and the Activity (H9c2 [15]) was “Non-toxic”. The Activity (H9c2 [16]) was “Toxic”, the Activity (U2OS [17]) was “inactive” and the Activity (H9c2 [18]) was “Toxic”. For the same compound, the Activity (H9c2 [19]) was “Non-toxic”.
In the case of `O=C(O)c1ccc(-c2ssc(=S)c2-c2ccccc2)cc1`, the Activity (H9c2 [20]) is reported as “Active”, the Activity (H9c2 [21]) is reported as “Toxic” and the Activity (U2OS [22]) is reported as “inactive”. The Vmax (U2OS [23]) was 16 nmol/min/mg, the Activity (U2OS [24]) was “Active” and the Activity (U2OS [25]) was “inactive”. The Activity (H9c2 [12]) was “Non-toxic”, the Activity (U2OS [26]) was “Active” and the Activity (H9c2 [27]) was “Toxic”. For the same compound, the Activity (H9c2 [28]) was “Non-toxic”, the Activity (U2OS [29]) was “Active” and the Activity (U2OS [30]) was “Active”. For the same compound, the Activity (H9c2 [31]) was “inactive”, the Activity (U2OS [32]) was “Active” and the Activity (H9c2 [33]) was “Toxic”. For the same compound, the Activity (U2OS [34]) was “Active”, the Activity (U2OS [35]) was “Active” and the Activity (U2OS [36]) was “Active”.
